The term pIC50 denotes the IC50 on a negative log10 scale, so that one unit is a factor of ten. By inhibition is commonly meant how much of the control response was suppressed. What is called GI50 is the concentration giving 50% growth inhibition.

pIC50: −log10 of the molar value.

Series [1] deals with T1, Multidrug resistance-associated protein 1 (Homo sapiens, UniProt P33527). In words: Inhibition of MRP1 in human H69AR cells assessed as daunorubicin accumulation preincubated for 15 mins measured after 180 mins by flow cytometry. In kind it is cell-based. An outline of the steps:
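H69 AR cells, about 60,000 per well in culture medium. Preincubated 15 min with compound diluted in unsupplemented medium, then daunorubicin added (20 µL of 30 µM solution). Held 180 min at 37 °C, 5% CO2, protected from light, to reach steady state. Cells resuspended; flow cytometry with 488 nm excitation, FL3 ≥670 nm. IC50 from four-parameter logistic with variable Hill slope; ≥3 independent experiments in duplicate.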

Series [2] has as its target T2, Broad substrate specificity ATP-binding cassette transporter ABCG2 (Homo sapiens, UniProt Q9UNQ0).
T2 sequence (Q9UNQ0 whole entry): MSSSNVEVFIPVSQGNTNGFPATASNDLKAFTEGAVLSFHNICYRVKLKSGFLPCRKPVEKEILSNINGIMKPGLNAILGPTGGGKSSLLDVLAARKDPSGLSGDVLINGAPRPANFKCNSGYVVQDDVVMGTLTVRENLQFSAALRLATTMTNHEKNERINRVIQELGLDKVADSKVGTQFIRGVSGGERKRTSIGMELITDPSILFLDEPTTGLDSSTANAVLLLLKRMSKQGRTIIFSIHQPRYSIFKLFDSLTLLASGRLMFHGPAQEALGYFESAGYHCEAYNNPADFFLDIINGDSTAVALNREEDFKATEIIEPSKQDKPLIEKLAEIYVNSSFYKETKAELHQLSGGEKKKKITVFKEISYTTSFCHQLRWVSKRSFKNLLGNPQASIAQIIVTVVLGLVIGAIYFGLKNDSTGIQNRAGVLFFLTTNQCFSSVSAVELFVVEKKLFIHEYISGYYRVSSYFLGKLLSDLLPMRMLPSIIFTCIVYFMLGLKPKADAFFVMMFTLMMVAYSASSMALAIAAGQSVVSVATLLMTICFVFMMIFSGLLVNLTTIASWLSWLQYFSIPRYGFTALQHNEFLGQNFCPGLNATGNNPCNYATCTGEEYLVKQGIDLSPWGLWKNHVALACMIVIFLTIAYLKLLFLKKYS
Put plainly: Inhibition of BCRP (unknown origin) expressed in MDCK2 cells assessed as pheophorbide A accumulation preincubated for 20 mins measured after 120 mins by flow cytometry. In kind it is cell-based, MDCK-II. An outline of the steps: (§1)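 MDCK II BCRP cells (GFP detected in FL1 to monitor BCRP expression), about 45,000 per well. Preincubated 20 min at 37 °C, 5% CO2 with compound (1–100 µM solutions, 20 µL into 200 µL final volume). Pheophorbide A added (20 µL of 5 µM solution) for 120 min to reach steady state. Cells resuspended, then flow cytometry: 488 nm excitation, FL3 ≥670 nm. […] The four-parameter logistic top was constrained to Ko143; ≥3 experiments in duplicate.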
Background: In flow cytometry, cells or beads pass a laser one at a time.

The species named for a further series is Homo sapiens. In words: Inhibition of P-gp (unknown origin) at 10 uM after 30 mins by calcein AM accumulation assay.
Another series deals with T3, BCRP (ABCG2) (Homo sapiens, UniProt Q9UNQ0).
T3 sequence (Q9UNQ0 whole entry): T2 sequence (Q9UNQ0 whole entry)
In words: Inhibition of BCRP (unknown origin) expressed in MDCK2 cells assessed as pheophorbide A accumulation at 10 uM preincubated for 20 mins measured after 120 mins by flow cytometry. In kind it is cell-based, MDCK-II. Particulars: MDCK2 cells expressing BCRP, probe pheophorbide A. An outline of the steps:
as §1

Series [3] in a line: Cytotoxicity against human H69AR cells overexpressing MRP1 assessed as reduction in cell viability at 10 uM after 72 hrs by MTT assay. In kind it is cell-based. The conditions noted are these: h69ar, 72 h, 10 µM. An outline of the steps: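 H69 AR cells, about 20,000 per well, 72 h at 37 °C in humidified CO2 with compound at 10 µM. MTT (5 mg/mL, 20 µL) added for 1 h, then DMSO solubilization and absorbance 570 nm with 690 nm background. Viability scaled between plain medium (100%) and 10% DMSO (0%). ≥3 independent experiments in duplicate.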
A general note: Tetrazolium dyes change colour on reduction, which living cells bring about.

The nature of series [4]: Cytotoxicity against human H69AR cells overexpressing MRP1 assessed as growth inhibition after 72 hrs by MTT assay. In kind it is cell-based. An outline of the steps:
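H69 AR cells, about 20,000 per well, exposed 72 h at 37 °C in humidified CO2 to test compound diluted in culture medium (100 nM to 100 µM solutions, 20 µL added to 180 µL cells). Then MTT (5 mg/mL, 20 µL) for 1 h, formazan taken up in DMSO, absorbance 570 nm minus 690 nm. Plain medium set 100% viability, 10% DMSO 0%. GI50 from variable-slope nonlinear fit; ≥3 independent experiments in duplicate.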

Series [5] addresses T1, Multidrug resistance-associated protein 1. The conditions noted are these: h69ar, 72 h, 1 µM.
For series [6] the target is unchanged. The conditions noted are these: h69ar, 72 h, 5 µM.
For series [7] the target is unchanged. The conditions noted are these: h69ar, 72 h, 10 µM.
The target is the same in series [8]. Put plainly: Inhibition of MRP1 in human H69AR cells incubated for 20 mins measured every 60 seconds by calcein-AM accumulation assay.
Series [9] has the same target. Put plainly: Inhibition of MRP1 in daunorubicin resistant human H69AR cells assessed as potentiation of daunorubicin-induced growth inhibition at 1 to 10 uM after 72 hrs by MTT assay relative to control. In kind it is cell-based.

T1 sequence (P33527 whole entry): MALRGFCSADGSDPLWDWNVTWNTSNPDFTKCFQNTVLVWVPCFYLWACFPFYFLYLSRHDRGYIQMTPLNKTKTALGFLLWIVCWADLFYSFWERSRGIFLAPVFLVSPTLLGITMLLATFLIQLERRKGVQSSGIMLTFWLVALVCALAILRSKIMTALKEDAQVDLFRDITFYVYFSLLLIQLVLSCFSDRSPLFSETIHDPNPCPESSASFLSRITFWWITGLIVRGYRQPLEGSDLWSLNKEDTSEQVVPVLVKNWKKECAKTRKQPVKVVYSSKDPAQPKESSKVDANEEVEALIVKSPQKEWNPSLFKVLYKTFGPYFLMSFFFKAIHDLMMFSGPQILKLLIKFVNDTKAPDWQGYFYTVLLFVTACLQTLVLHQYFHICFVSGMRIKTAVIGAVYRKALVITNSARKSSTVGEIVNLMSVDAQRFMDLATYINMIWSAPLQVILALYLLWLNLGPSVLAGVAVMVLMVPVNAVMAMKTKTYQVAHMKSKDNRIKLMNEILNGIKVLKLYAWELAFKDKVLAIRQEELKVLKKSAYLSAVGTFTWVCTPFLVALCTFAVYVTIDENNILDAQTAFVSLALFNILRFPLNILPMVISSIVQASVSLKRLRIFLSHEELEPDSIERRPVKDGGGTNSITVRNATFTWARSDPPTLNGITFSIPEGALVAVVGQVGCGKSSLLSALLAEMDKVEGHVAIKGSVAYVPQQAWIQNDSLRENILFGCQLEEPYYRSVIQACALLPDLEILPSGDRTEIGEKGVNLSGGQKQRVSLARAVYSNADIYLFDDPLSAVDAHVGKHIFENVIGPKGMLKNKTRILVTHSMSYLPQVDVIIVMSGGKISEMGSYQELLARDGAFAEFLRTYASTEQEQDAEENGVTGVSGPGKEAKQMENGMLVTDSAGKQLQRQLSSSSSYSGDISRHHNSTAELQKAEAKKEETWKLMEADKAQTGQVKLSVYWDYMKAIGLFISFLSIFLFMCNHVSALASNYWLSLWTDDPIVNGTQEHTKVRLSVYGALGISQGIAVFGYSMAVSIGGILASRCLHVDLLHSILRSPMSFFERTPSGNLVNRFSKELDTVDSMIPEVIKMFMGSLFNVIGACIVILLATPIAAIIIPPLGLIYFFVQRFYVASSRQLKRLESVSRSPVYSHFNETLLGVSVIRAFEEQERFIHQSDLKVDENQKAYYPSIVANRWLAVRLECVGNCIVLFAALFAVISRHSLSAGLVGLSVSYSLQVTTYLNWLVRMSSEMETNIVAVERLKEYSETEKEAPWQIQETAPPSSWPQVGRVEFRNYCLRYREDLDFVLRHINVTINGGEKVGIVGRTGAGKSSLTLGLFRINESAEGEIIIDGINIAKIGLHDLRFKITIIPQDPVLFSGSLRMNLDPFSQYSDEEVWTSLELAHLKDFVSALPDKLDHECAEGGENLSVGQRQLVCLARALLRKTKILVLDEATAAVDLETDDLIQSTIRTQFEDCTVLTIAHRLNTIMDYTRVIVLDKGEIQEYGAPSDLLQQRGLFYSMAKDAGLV

Take `N#Cc1c2n(c3c(NCCCc4ccccc4)ncnc13)CCCC2`: the pIC50 in series [1] is 5.55; in [2], 5.22; in series [8] it was 5.60. For the same compound, the inhibition in the series filed under Homo sapiens is greater than 25%. The inhibition at 2 h, 10 µM at BCRP (ABCG2) is greater than 25%. Also, the Activity result in series [3] is reported as “Non-toxic”. In addition, in series [4], the GI50 at 72 h was found to be 132000 nM. For the same compound, the GI50 turned out to be 2410 nM in [5], 751 nM in [6] and 450 nM in series [7].
`N#Cc1cn(C2CC2)c2c(N3CCN(CCc4ccccc4)CC3)ncnc12`: the “fold change (FC)” value in series [9] came to 10. The values for the pIC50 in series [1] and in series [8] were 6.70 and 6.61, respectively. For the same compound, the inhibition in the series listed under Homo sapiens was greater than 25%. The inhibition at 2 h, 10 µM on BCRP (ABCG2) was less than 25%. Further, the Activity result in [3] is listed as “Non-toxic”. The concentration for 50% growth inhibition (GI50) at 72 h in series [4] was 36000 nM.
As for `N#Cc1c2n(c3c(N4CCNCC4)ncnc13)CCCC2`, the pIC50 in series [1] is 4.97; in series [8], 4.56. Further, the inhibition in the series listed under Homo sapiens was greater than 25%. Besides, the inhibition at 2 h, 10 µM at BCRP (ABCG2) is greater than 25%. Moreover, the Activity result in series [3] is “Non-toxic”. In addition, the GI50 at 72 h in series [4] is 60600 nM. In addition, the GI50 turned out to be 2940 nM in series [5], 2480 nM in series [6] and 1830 nM in series [7].
